Assay outcomes as filed in PubChem.
OX1R antag-1: human HCRTR1 antagonism; O43613; CHO/OX1R cells, Fluo-8 calcium fluorescence, orexin A; inhibition, % at 5 µM; 330,000 compounds, 0.43% hits;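 active means inhibition above its plate's threshold, mean inhibition of all tested compounds on the plate plus 3 SD, cut at about 37% in these data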;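 further: 0% = orexin A challenge wells and 100% = SB-334867-A antagonist wells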
Target sequence (O43613 whole entry, looked up): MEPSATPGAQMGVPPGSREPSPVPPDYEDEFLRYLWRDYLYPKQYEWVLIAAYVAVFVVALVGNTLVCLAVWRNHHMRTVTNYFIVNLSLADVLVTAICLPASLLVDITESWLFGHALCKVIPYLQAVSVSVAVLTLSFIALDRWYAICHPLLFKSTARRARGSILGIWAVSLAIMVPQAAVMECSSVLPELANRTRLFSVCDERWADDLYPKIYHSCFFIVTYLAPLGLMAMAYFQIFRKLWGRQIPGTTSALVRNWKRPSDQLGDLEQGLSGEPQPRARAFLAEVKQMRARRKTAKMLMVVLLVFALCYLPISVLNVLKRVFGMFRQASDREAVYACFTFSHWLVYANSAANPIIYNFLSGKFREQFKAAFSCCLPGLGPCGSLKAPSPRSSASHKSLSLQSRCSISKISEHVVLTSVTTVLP
TAAR1 ag: agonists of human TAAR1. Q96RJ0. CHO RD-HGA16 TAAR1, Fluo-8 calcium fluorescence; vehicle wells 0%, saturating PEA agonist 100%. activation, % at 3 µM. 360,000 compounds, 0.99% hits;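 active means activation above the mean activation of all test compounds in the run plus 3 SD, cut at about 38% in these data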
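Repeats: no replicates (n 1) | Material: CHO-derived RD-HGA16 cells with stable Gα16 and human TAAR1 | Technique: Kinetic Fluo-8 calcium fluorescence | Schedule: 17-24 h seeding, 75 min 37 °C dye, 30 min RT | Evaluation: % activation from peak over basal fluorescence ratio, DMSO-to-PEA scaled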
TAAR1 antagonist: antagonists of human TAAR1. CHO RD-HGA16 TAAR1, Fluo-8 calcium fluorescence, antagonist. inhibition, % at 3 µM. 360,000 compounds, 1.5% hits. Q96RJ0;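 active means inhibition above a per-plate cutoff, the mean inhibition of test compounds on that plate plus 3 SD, cut at about 49% in these data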;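 further: 0% = DMSO plus EC80 beta-PEA response and 100% = DMSO alone without agonist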
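test system = CHO RD-HGA16 cells bearing hTAAR1 | replication = singlicate | controls = DMSO-only wells and EC80 β-PEA-stimulated wells | reagent = EC80 β-phenethylamine stimulus | read-out basis = percent inhibition of PEA-evoked calcium signal, max/basal emission ratio | schedule = seeding 17-24 h prior, 75-min 37 °C, 30-min RT dye loading | signal = kinetic Fluo-8 calcium fluorescence measurement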
CHO parental Ca: counter-screen for OX1R antagonists: effect in parental CHO cells; parental CHO-K1, ATP-induced calcium, Fluo-8 fluorescence; inhibition, % at 5.6 µM; 330,000 compounds, 0.63% hits; AID 463079;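 active means inhibition above that plate's mean sample inhibition plus 3 SD, cut at about 26% in these data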;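 further: 0% = ATP-challenged DMSO wells and 100% = DMSO wells without ATP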
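material = parental CHO cells | also added = ATP as calcium-mobilizing challenge | dosing = single point at 5.6 µM | detection = intracellular calcium via Fluo-8 no-wash fluorescent dye | read-out = % inhibition | benchmarks = low control ATP plus DMSO, high control DMSO only | repeats = one well per compound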
GPR7 antagonist: antagonists of human GPR7 (neuropeptides B/W receptor 1) | P48145 | GPR7-expressing cells, fluorescence antagonist assay | inhibition, % at 4.4 µM | 290,000 compounds, 1.1% hits; in the data active means inhibition above about 16%, passing the limit was not always enough;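 further: cells stimulated with the agonist NPW; 0% = agonist with vehicle and 100% = vehicle without agonist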
Target sequence (P48145 whole entry, looked up): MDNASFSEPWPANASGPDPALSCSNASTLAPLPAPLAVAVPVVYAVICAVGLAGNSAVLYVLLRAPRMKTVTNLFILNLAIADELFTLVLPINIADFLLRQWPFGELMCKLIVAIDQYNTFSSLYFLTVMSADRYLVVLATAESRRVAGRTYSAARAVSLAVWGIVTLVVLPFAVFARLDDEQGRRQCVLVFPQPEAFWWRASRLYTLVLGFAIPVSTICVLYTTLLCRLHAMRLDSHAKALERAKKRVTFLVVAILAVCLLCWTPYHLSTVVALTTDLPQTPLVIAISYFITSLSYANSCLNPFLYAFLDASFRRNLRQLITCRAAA
OX1R antag-2: OX1R (human) antagonism | O43613 | OX1R-expressing cells, FRET antagonist read-out | inhibition, % at 6.6 µM | 330,000 compounds, 1.8% hits | AID 485270; in the data active means inhibition mostly above about 38%, no sharp cut-off; inactive means mostly below about 40%;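 further: 0% = agonist challenge alone and 100% = reference antagonist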
OX1R Fluo8 conf: OX1R (human) antagonism, confirmed; 1,100 compounds, 38% hits; CHO/OX1R cells, orexin A calcium Fluo-8 fluorescence; inhibition, % at 5 µM; shares compounds with OX1R antag-1; AID 492963; in the data active means inhibition above about 29%;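 further: 0% = agonist challenge alone and 100% = reference antagonist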
CHO Ca triplic: counter-screen: parental CHO calcium response change, triplicate | inhibition, % at 5.6 µM | AID 492965 | 1,100 compounds, 9.3% hits | parental CHO-K1, ATP-induced calcium, Fluo-8 fluorescence | shares compounds with OX1R antag-1;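 active means inhibition above a per-plate limit, the mean inhibition of that plate's test compounds plus 3 SD, cut at about 25% in these data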;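 further: 0% = ATP challenge with DMSO and 100% = DMSO without ATP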
The depositor's hits bear a star; nt = no result given. Only some compounds are listed: those with a hit (about 4.6% of all), similar ones and a draw of the others.

SMILES | OX1R antag-1 | TAAR1 ag | TAAR1 antagonist | CHO parental Ca | GPR7 antagonist | OX1R antag-2 | OX1R Fluo8 conf | CHO Ca triplic
O=C(Nc1ccccc1)N(CCCN1CCOCC1)Cc1cccs1 | -20.8 | 0.5 | -9.1 | -10.2 | -6.7 | 5.8 | nt | nt
CN1/C(=C/C(=O)COC(=O)CN2C(=O)C3CC=CCC3C2=O)C(C)(C)c2ccccc21 (stereo not drawn) | nt | 2.0 | 20.1 | nt | nt | nt | nt | nt
COc1ccc(CCC(=O)NCc2ccccc2OC)cc1 | 31.4 | 0.0 | 7.9 | -4.7 | -5.9 | 1.6 | 8.2 | 2.2
O=C1CCC(C(=O)Nc2ccc(Cl)cc2)N1 (stereo not drawn) | -18.7 | 7.4 | 5.0 | -7.8 | -12.6 | 1.4 | nt | nt
CCCc1ccc(C(=O)NC(=O)c2ccccc2O)cc1 | 26.9 | 28.2 | -6.6 | 10.4 | 2.6 | 22.7 | 8.8 | 73.4*
C=CCn1c(SCc2ccc(C#N)cc2)nnc1-c1cccc(Cl)c1 | -7.7 | 2.2 | 23.1 | -10.9 | -7.0 | 50.0 | nt | nt
CC(=O)N1CCN(c2ccc(S(=O)(=O)NCCN(C(C)C)C(C)C)cc2[N+](=O)[O-])CC1 | 2.8 | 3.9 | -27.1 | -5.5 | -6.2 | 43.5 | nt | nt
CCN(CC(=O)Nc1c(F)cccc1F)C(=O)C1CC(=O)N(c2ccc3c(c2)OCCO3)C1 (stereo not drawn) | -6.8 | 0.5 | -29.5 | -4.4 | nt | 5.5 | nt | nt
FC(F)(F)c1nnc(Nc2ccc(Cl)cc2)s1 | 42.4* | 9.2 | -11.5 | 16.7 | 1.9 | 9.1 | -8.5 | -3.4
CCOC(=O)c1ccc(NC(=O)c2cccc(S(=O)(=O)N3c4ccccc4CC3C)c2)s1 (stereo not drawn) | 34.4 | 0.1 | 62.5* | 6.3 | 2.6 | 50.9 | 26.5 | 25.2*
C=C(C)c1cccc(C(C)(C)NC(=O)N(C)C2CCN(C)CC2)c1 | nt | 2.8 | -4.3 | nt | 7.5 | nt | nt | nt
Cc1cc(C(=O)N[C@H](c2ccccc2)[C@@]2(C)C[C@@H]2[C@@H](C)C(=O)Nc2ccc3ccccc3c2)n(C)n1 | 41.1 | 30.1 | 18.6 | -2.4 | 9.4 | 51.7 | 11.9 | -11.1
Cc1cc(C)cc(Nc2cc(=O)n(C3CCCCC3)c(=O)[nH]2)c1 | -6.5 | 10.3 | 22.0 | -16.7 | 1.2 | 19.4 | nt | nt
Cn1c(SCc2ccc(F)cc2Cl)nc2ccccc2c1=O | 35.9 | 1.0 | -8.1 | -10.6 | nt | 11.5 | 3.1 | -5.0
Cc1ccc(S(=O)(=O)/N=C2/NC(=O)/C(=C\c3ccco3)S2)cc1 | -11.9 | 6.2 | -7.6 | -18.9 | -3.6 | 41.0 | nt | nt
COc1ccc2c(c1)[C@@]1(OCCC=C[C@H]1C)C(=O)N2Cc1ccc(F)cc1 | nt | 1.2 | -11.0 | nt | nt | nt | nt | nt
COc1ccc(OC)c(S(=O)(=O)Nc2ccc(Oc3ccccc3)cc2)c1 | 45.3 | 26.8 | 26.6 | 13.2 | -16.1 | 9.6 | 9.2 | 9.5
Cn1cnnc1SCC(=O)Nc1nc(-c2ccccc2)cs1 | 42.3* | 5.1 | 8.6 | -11.0 | 3.3 | 45.4 | 31.7* | 1.7
c1ccc(CCNCC2COc3ccccc3O2)cc1 (stereo not drawn) | -18.8 | 16.0 | 4.3 | -19.0 | -5.1 | 5.8 | nt | nt
CCOC(=O)C1=C(C)NC(C)=C(C(=O)OCC)C1C(=O)OCC(=O)Nc1ccc(NC(C)=O)cc1 | nt | 2.2 | 7.8 | nt | nt | nt | nt | nt
COc1ccc(NC(=O)CSc2nnc(-c3ccoc3C)n2CCc2ccccc2)cc1 | 32.3 | 10.2 | 13.5 | -30.9 | 17.5 | 65.3 | 8.5 | -8.2
Cc1cc(C)cc(N(CC(=O)Nc2ccc(-c3nc4ccc(C)cc4s3)cc2)S(C)(=O)=O)c1 | 36.6* | -0.9 | 16.4 | -8.3 | 2.6 | -3.8 | -3.5 | -0.4
Cc1cc(Nc2n[nH]c(N)c2C#N)ccc1F | 5.7 | 9.1 | -9.4 | -6.7 | -17.6 | 9.9 | nt | nt
CCOC(=O)C1CCN(S(=O)(=O)c2ccc3[nH]c4c(c3c2)CCCC4)CC1 | -1.7 | -1.4 | 0.5 | 8.5 | -23.2 | 14.8 | nt | nt
Cc1[nH]c2ccc(C(=O)OC(C)C(=O)NC3CCCCC3C)cc2c1C (stereo not drawn) | 31.6 | -2.6 | 7.7 | 11.0 | nt | 28.5 | 14.4 | -6.0
SMILES | OX1R antag-1 | TAAR1 ag | TAAR1 antagonist | CHO parental Ca | GPR7 antagonist | OX1R antag-2 | OX1R Fluo8 conf | CHO Ca triplic
COCOc1cccc(CN2CCC(C)(Oc3cccc(OC)c3)C2)c1 (stereo not drawn) | nt | -0.8 | -17.6 | nt | nt | nt | nt | nt
COc1ccc(N2CCN(C(=O)CSc3ccc([N+](=O)[O-])cc3)CC2)cc1 | 32.1 | 4.2 | 22.5 | -12.4 | 2.1 | 12.3 | 20.8 | 6.5
CC(=O)N1Cc2cc(C(=O)NCC(F)(F)F)nc(-c3cccc(-c4cc5ccccc5o4)c3)c2[C@@H]1CCO | nt | 2.2 | -20.8 | nt | nt | nt | nt | nt
CC(C)[C@H](NC(=O)OC(C)(C)C)c1cc(C(=O)NC2CC2)c(N)s1 | nt | 0.9 | -14.5 | nt | nt | nt | nt | nt
CNC(=S)/N=C/NOCc1ccc(Cl)cc1Cl | 41.1* | 8.6 | 22.1 | 12.4 | 19.4 | 28.8 | 20.0 | 18.9
OCC1(Cc2cccc(Cl)c2)CCCN(Cc2ccc3cc(F)ccc3n2)C1 (stereo not drawn) | 31.8 | 0.6 | -10.9 | -30.2 | 2.7 | 54.7 | 33.1* | -9.9
CC(C)(C)c1ccc(S(=O)(=O)N(CCCN2CCOCC2)Cc2cccs2)cc1 | 102.7* | 4.8 | 16.1 | -19.7 | 2.7 | 21.0 | -9.6 | -7.7
COc1ccccc1/C=C1\SC(=S)N(CCC(=O)N2CCCCC2CCO)C1=O (stereo not drawn) | -24.8 | 7.7 | -6.5 | -37.3 | -10.1 | 0.2 | nt | nt
O=C(N/N=C/c1ccccn1)c1cc(-c2ccc(Br)cc2)nc2ccccc12 | 50.0* | -0.3 | 5.9 | 20.2 | -11.8 | 24.0 | 39.8* | 23.0
C=C(C)COc1ccc2c(C)c(CC(=O)OC)c(=O)oc2c1C | 36.8 | nt | nt | 25.5 | 9.4 | 43.6 | -0.7 | 18.3
COc1cc(-c2nc3ccc(C)cn3c2NCc2ccccc2)ccc1-c1cccc(Cl)c1 | -6.5 | 4.1 | 22.5 | -7.8 | nt | 15.8 | nt | nt
O=C(Nc1ccc(OC(F)F)c(Cl)c1)c1cccc(OC(F)F)c1 | 53.2* | nt | nt | 8.5 | 5.3 | 23.1 | 12.3 | 19.4
CC(Oc1ccc(Br)cc1Cl)C(=O)Nc1ccncc1 (stereo not drawn) | 31.1 | 5.2 | 23.2 | 25.4 | -3.7 | 4.8 | 32.8* | 14.3
O=[N+]([O-])c1ccc(C(O)CN=Cc2ccc(O)cc2O)cc1 (stereo not drawn) | 1.1 | 3.6 | -3.4 | 3.1 | -2.0 | 16.8 | nt | nt
CCCCc1c(-c2cccc(F)c2)ncn1CCc1ccccc1OC | nt | 19.2 | 34.4 | nt | nt | nt | nt | nt
